Measurements: ChEMBL document CHEMBL2311478, “Macrolactonolides: a novel class of anti-inflammatory compounds” (Bioorg Med Chem, 2013)
Values after ≈ are worked out from the molar mass of the structure shown.

Assays:
Format in all cases: functional
[1] = test system: Streptococcus pyogenes; assay: Antibacterial activity against efflux mediated macrolide-resistant Streptococcus pyogenes Finland 2 by broth microdilution method
In short: (§1)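 MICs by CLSI broth microdilution with double dilutions, except that Streptococcus medium used 5% horse serum in place of lysed blood. Bacteria were pre-grown on Columbia agar with 5% sheep blood (streptococci) or Mueller–Hinton agar (staphylococci).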

[2] = test system: Staphylococcus aureus; assay: Antibacterial activity against efflux mediated macrolide-resistant Staphylococcus aureus PK1 by broth microdilution method; in short: as §1
[3] = test system: Streptococcus pyogenes; assay: Antibacterial activity against erythromycin susceptible Streptococcus pyogenes 3565 by broth microdilution method
In short: (§2)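 CLSI broth microdilution with double dilutions in 96-well plates. For streptococci, 5% horse serum replaced lysed blood in the medium. Inocula were grown on Columbia agar with 5% sheep blood for streptococci, Mueller–Hinton chocolate agar for H. influenzae, and Mueller–Hinton agar for staphylococci. Read-out is MIC in mg/L.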

[4] = test system: Staphylococcus aureus; assay: Antibacterial activity against Staphylococcus aureus ATCC 13709 by broth microdilution method; in short: as §2
[5] = test system: Streptococcus pneumoniae; assay: Antibacterial activity against erythromycin susceptible Streptococcus pneumoniae SP 030 by broth microdilution method; in short: as §2
[6] = test system: Staphylococcus aureus; assay: Antibacterial activity against constitutive-resistant to macrolide, licosamide and streptogramin Staphylococcus aureus PK2 by broth microdilution method; in short: as §1
[7] = test system: Streptococcus pneumoniae; assay: Antibacterial activity against constitutive-resistant to macrolide, licosamide and streptogramin Streptococcus pneumoniae 58 Spain by broth microdilution method; in short: as §1
[8] = test system: Streptococcus pyogenes; assay: Antibacterial activity against inducible-resistant to macrolide, licosamide and streptogramin Streptococcus pyogenes Finland 11 by broth microdilution method; in short: as §1
[9] = test system: Haemophilus influenzae; assay: Antibacterial activity against Haemophilus influenzae ATTC 49247 by broth microdilution method; in short: as §2
[10] = test system: Moraxella catarrhalis; assay: Antibacterial activity against Moraxella catarrhalis ATCC 23246 by broth microdilution method; in short: as §2
[11] = test system: Escherichia coli; assay: Antibacterial activity against Escherichia coli ATCC 25922 by broth microdilution method; in short: as §2
[12] = test system: Staphylococcus aureus; assay: Antibacterial activity against inducible-resistant to macrolide, licosamide and streptogramin Staphylococcus aureus 90265/97 by broth microdilution method; in short: as §1
[13] = test system: Streptococcus pyogenes; assay: Antibacterial activity against constitutive-resistant to macrolide, licosamide and streptogramin Streptococcus pyogenes 166 GR-Micro by broth microdilution method; in short: as §1
[14] = test system: Streptococcus pneumoniae; assay: Antibacterial activity against inducible-resistant to macrolide, licosamide and streptogramin Streptococcus pneumoniae 134 GR-M by broth microdilution method; in short: as §1
[15] = test system: Streptococcus pneumoniae; assay: Antibacterial activity against efflux mediated macrolide-resistant Streptococcus pneumoniae Ci137 by broth microdilution method; in short: as §1
[16] = test system: Enterococcus faecalis; assay: Antibacterial activity against Enterococcus faecalis ATCC 29213 by broth microdilution method; in short: as §2

For CC[C@H]1OC(=O)[C@H](C)[C@@H](O[C@H]2C[C@@](C)(OC)[C@@H](O)[C@H](C)O2)[C@H](C)[C@@H](O[C@@H]2O[C@H](C)C[C@H](N(C)C)[C@H]2O)[C@](C)(O)C[C@@H](C)CN(C)[C@H](C)[C@@H](O)[C@]1(C)O [AZITHROMYCIN], the MIC [1] was 8 µg/mL (≈ 10.7 µM), the MIC [2] was over 64 µg/mL and the MIC [3] was at most 0.125 µg/mL. For the same compound, the MIC [4] was 0.5 µg/mL (≈ 0.668 µM), the MIC [5] was at most 0.125 µg/mL and the MIC [6] was over 64 µg/mL. The MIC [7] was over 64 µg/mL, the MIC [8] was 16 µg/mL (≈ 21.4 µM) and the MIC [9] was 1 µg/mL (≈ 1.34 µM). It also gave an MIC [10] of at most 0.125 µg/mL, an MIC [11] of 2 µg/mL (≈ 2.67 µM) and an MIC [12] of over 64 µg/mL. It also gave an MIC [13] of over 64 µg/mL, an MIC [14] of over 64 µg/mL and an MIC [15] of 8 µg/mL (≈ 10.7 µM). The MIC [16] was 4 µg/mL (≈ 5.34 µM).
